Experimental findings from publication PMC8038854 (Biochemical Journal, 2021) are described below.

Like-named read-outs stand apart in the source and are kept apart here. Peptide text beside a SMILES is read from it.

Assay [1] deals with T1, Scrib PDZ3 WT (1002–1094) (Homo sapiens, UniProt Q14160).
T1 sequence (Q14160 1002-1094): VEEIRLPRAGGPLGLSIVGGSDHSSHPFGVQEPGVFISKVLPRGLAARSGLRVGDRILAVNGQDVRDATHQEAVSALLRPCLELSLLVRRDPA
Briefly: ITC of PBM peptides against Scrib PDZ3 WT. Type of assay: binding. The method, boiled down: (§1)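 Recombinant human Scribble PDZ domains (wild type or point mutant) were expressed in E. coli BL21(DE3) pLysS as GST or MBP fusions and purified. Synthetic 8-mer C-terminal PBM peptides, including a pan-PDZ positive-control peptide, were titrated into protein in 25 mM Hepes pH 7.5, 150 mM NaCl at 25°C. There were 20 injections spaced 180 s apart. KD came from a 1:1 model, with ±SD from at least three independent experiments.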

The target in another assay is Scrib PDZ1 Q808H (Homo sapiens, UniProt Q14160, Q808H). Briefly: ITC of PBM peptides against Scrib PDZ1 Q808H. Type of assay: binding. The method, boiled down:
as §1

In another assay the target is T2, Scrib PDZ3 R1044Q (Homo sapiens, UniProt Q14160, R1044Q).
T2 sequence (Q14160 1002-1094 R1044Q): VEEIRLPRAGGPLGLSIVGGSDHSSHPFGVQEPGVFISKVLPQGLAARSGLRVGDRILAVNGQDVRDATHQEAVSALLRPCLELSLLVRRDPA
Nature of the assay: ITC of PBM peptides against Scrib PDZ3 R1044Q. Type of assay: binding. The method in brief: as §1

For a further assay, the target named is Scrib PDZ1 WT (728–815) (Homo sapiens, UniProt Q14160). Briefly: Isothermal titration calorimetry. Type of assay: binding. The method, boiled down:
as §1

The target in another assay is T3, Scrib PDZ2 WT (860–950) (Homo sapiens, UniProt Q14160).
T3 sequence (Q14160 860-950): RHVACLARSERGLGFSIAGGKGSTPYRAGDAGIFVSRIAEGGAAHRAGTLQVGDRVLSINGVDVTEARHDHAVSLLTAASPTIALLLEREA
Nature of the assay: ITC of PBM peptides against Scrib PDZ2 WT. It is filed as binding. The method, boiled down: as §1

Assay [2] addresses Scribble PDZ3 R1044Q (human) (UniProt Q14160). Nature of the assay: ITC.
Assay [3] deals with Scribble PDZ1 Q808H (human) (UniProt Q14160). Briefly: ITC.
Assay [4] addresses Scribble PDZ2 R896A (human) (UniProt Q14160). Briefly: ITC.
Assay [5] has as its target Scribble PDZ1 H793A (human) (UniProt Q14160). Nature of the assay: ITC.
Assay [6] addresses Scribble PDZ1 Q808H (human) (UniProt Q14160). Nature of the assay: ITC. This is another data set of the same source.
Another assay deals with T4, Scribble PDZ2 H928A (human, UniProt Q14160 860-950, H928A).
T4 sequence (looked up): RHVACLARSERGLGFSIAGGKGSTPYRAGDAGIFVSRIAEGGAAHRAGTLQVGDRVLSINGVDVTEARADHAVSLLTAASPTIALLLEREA
Nature of the assay: ITC.

The next assay has as its target T5, Scribble PDZ3 P1043L (human, UniProt Q14160 1002-1094, P1043L).
T5 sequence (looked up): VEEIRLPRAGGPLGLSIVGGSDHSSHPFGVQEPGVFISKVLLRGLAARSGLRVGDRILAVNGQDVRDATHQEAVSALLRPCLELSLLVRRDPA
Briefly: ITC.

The next assay concerns the target Scribble PDZ1 E814G (human, UniProt Q14160 728-815, E814G). Nature of the assay: ITC.
A further assay has as its target T6, Scribble PDZ3 R1044Q (human, UniProt Q14160 1002-1094, R1044Q).
T6 sequence (looked up): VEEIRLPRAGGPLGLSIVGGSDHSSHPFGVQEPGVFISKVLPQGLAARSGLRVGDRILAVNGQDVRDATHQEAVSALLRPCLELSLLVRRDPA
Briefly: ITC.

A further assay concerns the target T7, Scribble PDZ2 R896A (human, UniProt Q14160 860-950, R896A).
T7 sequence (looked up): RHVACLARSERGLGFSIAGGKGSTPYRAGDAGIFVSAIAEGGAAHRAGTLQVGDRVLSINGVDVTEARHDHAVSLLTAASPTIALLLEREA
Briefly: ITC.

Another assay concerns the target Scribble PDZ1 H793A (human, UniProt Q14160 728-815, H793A). Briefly: ITC.
Another assay concerns the target Scribble PDZ1 Q808H (human, UniProt Q14160 728-815, Q808H). Nature of the assay: ITC.

Sequence of Scribble PDZ1 Q808H (human) (Q14160 728-815 Q808H): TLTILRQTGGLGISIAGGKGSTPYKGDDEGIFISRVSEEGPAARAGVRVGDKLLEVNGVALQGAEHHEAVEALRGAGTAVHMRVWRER
Sequence of Scrib PDZ1 Q808H (Q14160 728-815 Q808H): as above
Sequence of Scrib PDZ1 WT (728–815) (Q14160 728-815): as the sequence (Q14160 728-815 Q808H) above, with H81Q counted along it
Sequence of Scribble PDZ1 H793A (Q14160 728-815 H793A): as the sequence (Q14160 728-815 Q808H) above, with H66A, H81Q counted along it
Sequence of Scribble PDZ1 Q808H (Q14160 728-815 Q808H): as the sequence (Q14160 728-815 Q808H) above
Sequence of Scribble PDZ1 H793A (human) (Q14160 728-815 H793A): as the sequence (Q14160 728-815 Q808H) above, with H66A, H81Q counted along it
Sequence of Scribble PDZ1 E814G (Q14160 728-815 E814G): as the sequence (Q14160 728-815 Q808H) above, with H81Q, E87G counted along it

Take `CC(C)C[C@H](NC(=O)[C@@H](N)CCCNC(=N)N)C(=O)N[C@@H](CCC(N)=O)C(=O)N[C@@H](CO)C(=O)N[C@@H](CCC(=O)O)C(=O)N[C@H](C(=O)N[C@@H](CO)C(=O)N[C@H](C(=O)O)C(C)C)[C@@H](C)O` [Vangl2] (H-RLQSETSV-OH): the Kd in [1] came out at 40.2 ± 3.92 µM; on Scrib PDZ1 Q808H, 10.4 ± 0.27 µM; on Scrib PDZ3 R1044Q, 20.9 ± 4.67 µM; on Scrib PDZ1 WT (728–815), 24.5 ± 3.9 µM; on Scrib PDZ2 WT (860–950), 45.1 ± 4.92 µM.
Turning to APC C-terminal peptide, the dissociation constant Kd in assay [2] stood at 27.4 µM; in [3], 6.06 µM; in [4] it was 30.6 µM.
As to beta-PIX C-terminal peptide, the equilibrium dissociation constant (Kd) came out at 14.1 µM in assay [2]; 3.11 µM in assay [3]; 62.8 µM in assay [5]; 189 µM in [4]; 10.4 µM in assay [6].
Turning to RSWFETWV [superpeptide (synthetic pan-PDZ binding peptide)], the Kd in the assay with Scribble PDZ2 H928A turned out to be 27.7 µM; in the assay with Scribble PDZ3 P1043L it was 9.75 µM; with Scribble PDZ1 E814G, 2.36 µM; with Scribble PDZ3 R1044Q, 7.22 µM; in the assay with Scribble PDZ2 R896A, 7.8 µM; in the assay with Scribble PDZ1 H793A, 2.18 µM. This molecule had a Kd with Scribble PDZ1 Q808H of 2.73 µM.
Regarding RLQSETSV [Vangl2 C-terminal PBM peptide (RLQSETSV)], the Kd was 26.7 µM with Scribble PDZ2 R896A and 29.9 µM with Scribble PDZ1 H793A.
